Screening data deposited in PubChem BioAssay by several laboratories.
In the library only some 0.62% were active in any assay of this set; here they are far more common.
ABCB1 block = inhibitors of human ABCB1 transporter, ABCG2 counter-screen | P08183 | CCRF-Adr cells, JC-1 efflux, flow cytometry | inhibition, % at 6.6 µM | actives 0.067% (n = 190,000) | AID 1326; in the data active = inhibition above about 40%;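 note: higher value means more JC-1 retained so stronger ABCB1 efflux block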
Arbovirus anti = antivirals against arbovirus infection. arbovirus infection cell-based antiviral screen. inhibition, % at 10 µM. actives 0.37% (n = 200,000). AID 1251; in the data active = inhibition above about 30%
MDM2 E3 inh = Mdm2 E3 ligase (human) inhibition | AID 1230 | actives 0.11% (n = 210,000) | cell-based MDM2 ubiquitination luciferase reporter, 2 h; 0 = plate control, 100 = twice control, blank-subtracted | Q00987 | signal enhancement, % at 5 µM;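 active = signal enhancement of 30% or more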;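 note: luminescence tracks abundance of the self-degrading MDM2-luciferase fusion protein; higher signal means inhibition of MDM2 E3 ligase activity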
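Material: Stable MDM2–luciferase fusion reporter cells | Amount: 2000 cells seeded into each well | Dosing: One concentration, 5 µM, with 0.2% DMSO | Incubation: 4 h cell settling then 2 h compound exposure, 37 °C | Measured by: Luciferase luminescence | Read-out basis: % enhancement relative to plate controls after blank subtraction | Benchmarks: Control and blank well means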
ABCG2 block = blocks JC-1 efflux by human ABCG2 transporter. IgMXP3 cells, flow cytometry. inhibition, % at 6.6 µM. actives 0.1% (n = 190,000). AID 1325;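 active = inhibition above 80%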
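material = IgMXP3 (ABCG2) plus far-red-tagged CCRF-Adr (ABCB1) cells | amount = 3 million cells/mL, equal mix of both lines | also added = JC-1 transporter substrate | dosing = one concentration, 6.6 µM final | schedule = 10 min at 25 °C | measured by = flow cytometric JC-1 green MFI at 530 nm | read-out basis = percent efflux inhibition, scaled nicardipine 100% to DMSO 0%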
Rad51 HR inh = blocks human Rad51 in homologous recombination. hRad51 DNA strand exchange, fluorescence dequenching. inhibition, % at 10 µM. actives 0.085% (n = 200,000). Q06609. AID 1385;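 active = inhibition above 40% at the single screening dose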
Target sequence (Q06609 whole entry, looked up): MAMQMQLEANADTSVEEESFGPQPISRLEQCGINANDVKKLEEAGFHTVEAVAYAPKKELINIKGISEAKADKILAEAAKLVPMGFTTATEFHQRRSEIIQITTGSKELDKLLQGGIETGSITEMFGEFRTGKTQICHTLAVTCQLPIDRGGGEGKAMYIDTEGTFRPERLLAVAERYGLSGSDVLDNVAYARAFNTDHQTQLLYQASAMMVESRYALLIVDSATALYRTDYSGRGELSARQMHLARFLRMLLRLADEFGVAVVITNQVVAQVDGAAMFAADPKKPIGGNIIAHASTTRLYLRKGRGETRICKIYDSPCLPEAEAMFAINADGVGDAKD
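Test system: preformed human Rad51 ssDNA filaments; also added: Donor/quencher-labelled 47-bp dsDNA substrate; doses: 10 µM final, single point; times: 37 °C 15-min filament assembly, 30-min compound preincubation, 15-min exchange; detection: FRET fluorescence dequenching, excitation 485 nm, emission 520 nm; read-out basis: Fluorescence-based percent inhibition, control- and blank-normalised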
Hits are given with their value.

How did CC1=Nc2ccc(C)cc2/C1=C/c1c(N)n2c(S(=O)(=O)C(C)C)nsc2nc1=O do in these assays?
ABCB1 block: inactive; Arbovirus anti: 44.8; MDM2 E3 inh: inactive; ABCG2 block: inactive; Rad51 HR inh: inactive

Results for CC(=O)N1c2ccccc2C(C)(c2ccccc2)CC1(C)C (configuration not stated) ?
ABCB1 block: inactive; Arbovirus anti: inactive; MDM2 E3 inh: inactive; ABCG2 block: inactive; Rad51 HR inh: inactive

How did CC1(C)CC(=O)C2=C(C1)Nc1nc(SCCN3CCOCC3)[nH]c(=O)c1C2c1cccs1 (configuration not stated) do in these assays?
ABCB1 block: inactive; Arbovirus anti: inactive; MDM2 E3 inh: 30.7; ABCG2 block: inactive; Rad51 HR inh: inactive

Results for CC(C)OC(=O)c1c(NC(=O)c2cccs2)sc2c1CCCC2 ?
ABCB1 block: inactive; Arbovirus anti: inactive; MDM2 E3 inh: inactive; ABCG2 block: inactive

How did CSc1nc(C)c(CCO)c(=O)[nH]1 do in these assays?
ABCB1 block: inactive; Arbovirus anti: 31; MDM2 E3 inh: inactive; ABCG2 block: inactive; Rad51 HR inh: inactive

How did Cc1ccc(C)c(NC(=O)C(Sc2nnc(-c3cccs3)o2)c2ccccc2)c1 (configuration not stated) do in these assays?
ABCB1 block: inactive; Arbovirus anti: inactive; MDM2 E3 inh: 50; ABCG2 block: inactive; Rad51 HR inh: inactive

Results for N#Cc1c(-c2ccccc2)nc(SCC(=O)Nc2ccccc2)[nH]c1=O ?
ABCB1 block: inactive; Arbovirus anti: inactive; ABCG2 block: inactive

How did Cc1ccc(NC(=O)COc2ccc(Br)cc2CO)cc1 do in these assays?
ABCB1 block: inactive; Arbovirus anti: 36.4; MDM2 E3 inh: inactive; ABCG2 block: inactive; Rad51 HR inh: inactive

Results for CCCCNC(=S)NNC(=O)C12CC3CC(CC(C3)C1)C2 ?
ABCB1 block: inactive; Arbovirus anti: inactive; MDM2 E3 inh: inactive; ABCG2 block: inactive; Rad51 HR inh: 106

How did c1ccc(CSc2ccc(-c3cccnc3)nn2)nc1 do in these assays?
ABCB1 block: inactive; Arbovirus anti: 30; MDM2 E3 inh: inactive; ABCG2 block: inactive; Rad51 HR inh: inactive

Results for O=C(COC(=O)c1ccccc1Br)NCCC1=CCCCC1 ?
ABCB1 block: inactive; Arbovirus anti: inactive; MDM2 E3 inh: inactive; ABCG2 block: inactive; Rad51 HR inh: inactive

Results for O=C(CSc1ncn[nH]1)Nc1nc(-c2ccccc2)ns1 ?
ABCB1 block: inactive; Arbovirus anti: 41; MDM2 E3 inh: inactive; ABCG2 block: inactive; Rad51 HR inh: inactive

Results for Cc1cc(C(=O)Cn2c(CO)nc3ccccc32)c(C)n1C ?
MDM2 E3 inh: inactive; Rad51 HR inh: inactive

Results for CCc1nnc(NS(=O)(=O)c2ccc(NC(=O)c3ccccc3)cc2)s1 ?
MDM2 E3 inh: inactive; Rad51 HR inh: inactive

How did N#Cc1c(-c2ccccc2)nc(SCC(=O)Nc2nnc(C(F)(F)F)s2)[nH]c1=O do in these assays?
ABCB1 block: inactive; Arbovirus anti: 73; MDM2 E3 inh: inactive; ABCG2 block: inactive; Rad51 HR inh: inactive

What do the screens show for `O=C(NCCC1=CCCCC1)C(=O)NCC(c1ccco1)N1CCN(c2ccccc2F)CC1` (configuration not stated)?
ABCB1 block: inactive; Arbovirus anti: inactive; MDM2 E3 inh: inactive; ABCG2 block: inactive; Rad51 HR inh: inactive

Results for CCOc1ccc(NC(=O)Nc2cccn(Cc3ccccc3)c2=O)cc1 ?
ABCB1 block: inactive; Arbovirus anti: inactive; MDM2 E3 inh: inactive; ABCG2 block: inactive; Rad51 HR inh: 41

Results for N#Cc1c(-c2ccccc2)nc(SCC(=O)N2c3ccccc3Sc3ccccc32)[nH]c1=O ?
MDM2 E3 inh: inactive

Results for O=C(O)c1ccc2c(=O)n3c(nc2c1)/C(=C/c1cccc(Cl)c1Cl)CCCC3 ?
ABCB1 block: inactive; Arbovirus anti: inactive; MDM2 E3 inh: inactive; ABCG2 block: inactive; Rad51 HR inh: inactive

How did Cn1c(NC(=O)c2ccc(S(=O)(=O)N3CCOCC3)cc2)cc(=O)n(C)c1=O do in these assays?
ABCB1 block: inactive; Arbovirus anti: inactive; MDM2 E3 inh: inactive; ABCG2 block: inactive; Rad51 HR inh: inactive

How did COc1ccc(CN2CC[C@H]3C=CC[C@@H](C(=O)Nc4ccc(Cl)c(C(F)(F)F)c4)[C@H]3C2=O)cc1OC do in these assays?
Rad51 HR inh: inactive
